{"source": "ChEMBL document CHEMBL1921792", "about": "“Synthesis and anticonvulsant activity of trans- and cis-2-(2,6-dimethylphenoxy)-N-(2- or 4-hydroxycyclohexyl)acetamides and their amine analogs” (Bioorg Med Chem, 2011)", "key": {"Rattus norvegicus [1]": {"test_system": "Rattus norvegicus", "assay": "Neurotoxicity in rat assessed as neurological deficit at 500 mg/kg, po after 24 hrs", "assay_type": "toxicity, organism-based", "design": "dose 500 mg/kg, route oral", "settings": "in vivo", "procedure,_shortened": "(§1)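 Rats given the compound, suspended in 0.5% methylcellulose, by the stated route and dose. Neurological deficit was recorded at the listed times as ataxia and loss of placing response and muscle tone. Reported as number of rats showing toxicity/number tested.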"}, "Rattus norvegicus [2]": {"test_system": "Rattus norvegicus", "assay": "Neurotoxicity in rat assessed as neurological deficit at 125 mg/kg, po after 2 hrs", "assay_type": "toxicity, organism-based", "design": "dose 125 mg/kg, route oral", "settings": "in vivo", "procedure,_shortened": "as §1"}, "Rattus norvegicus [3]": {"test_system": "Rattus norvegicus", "assay": "Neurotoxicity in rat assessed as neurological deficit at 125 mg/kg, po after 8 hrs", "assay_type": "toxicity, organism-based", "design": "dose 125 mg/kg, route oral", "settings": "in vivo", "procedure,_shortened": "as §1"}, "Rattus norvegicus [4]": {"test_system": "Rattus norvegicus", "assay": "Anticonvulsant activity in po dosed rat assessed as protection against maximal electric shock-induced seizures", "assay_type": "functional"}, "Rattus norvegicus [5]": {"test_system": "Rattus norvegicus", "assay": "Neurotoxicity in rat assessed as neurological deficit at 250 mg/kg, po after 24 hrs", "assay_type": "toxicity, organism-based", "design": "dose 250 mg/kg, route oral", "settings": "in vivo", "procedure,_shortened": "as §1"}, "Mus musculus [6]": {"test_system": "Mus musculus", "assay": "Neurotoxicity in mouse assessed as inability to maintain equilibrium on rotarod at 130 mg/kg, ip after 1 hr by rotarod test", "assay_type": "toxicity, organism-based", "design": "dose 130 mg/kg, route intraperitoneal", "settings": "in vivo", "procedure,_shortened": "(§2)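 Drug given ip to mice as a suspension in 0.5% methylcellulose. At the stated time after dosing, each mouse was placed on a 1 inch knurled rod turning at 6 rpm. Neurotoxicity = inability to stay balanced at least 1 min in each of three trials. Scored as animals toxic/animals tested in small groups.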"}, "Rattus norvegicus [7]": {"test_system": "Rattus norvegicus", "assay": "Anticonvulsant activity in po dosed rat assessed as time to show peak effect of protection against maximal electric shock-induced seizures", "assay_type": "functional", "procedure,_shortened": "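Time-to-peak-effect assay: MES protection read at 0.25–4 h after dosing. Mice ip (60–130 mg/kg), rats po (15 or 30 mg/kg) or ip (30 mg/kg). Groups of 4–8; result is protected/tested.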"}, "Mus musculus [8]": {"test_system": "Mus musculus", "assay": "Neurotoxicity in mouse assessed as inability to maintain equilibrium on rotarod at 100 mg/kg, ip after 4 hrs by rotarod test", "assay_type": "toxicity, organism-based", "design": "dose 100 mg/kg, route intraperitoneal", "settings": "in vivo", "procedure,_shortened": "as §2"}, "Rattus norvegicus [9]": {"test_system": "Rattus norvegicus", "assay": "Neurotoxicity in rat assessed as neurological deficit at 500 mg/kg, po after 4 hrs", "assay_type": "toxicity, organism-based", "design": "dose 500 mg/kg, route oral", "settings": "in vivo", "procedure,_shortened": "(§3)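 Rats dosed orally with test agent suspended in 0.5% methylcellulose and observed for up to 24 h (time-to-peak-effect design). Neurological deficit was scored as ataxia with loss of placing response and muscle tone. Two rats per dose per time point; results given as number toxic/number tested.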"}, "Rattus norvegicus [10]": {"test_system": "Rattus norvegicus", "assay": "Neurotoxicity in rat assessed as neurological deficit at 30 mg/kg, po after 0.5 hrs […]", "assay_type": "toxicity, organism-based", "design": "dose 30 mg/kg, route oral", "settings": "in vivo", "procedure,_shortened": "as §1"}, "Rattus norvegicus [11]": {"test_system": "Rattus norvegicus", "assay": "Neurotoxicity in rat assessed as neurological deficit at 30 mg/kg, po after 4 hrs by rotarod test", "assay_type": "toxicity, organism-based", "design": "dose 30 mg/kg, route oral", "settings": "in vivo", "procedure,_shortened": "as §1"}, "Rattus norvegicus [12]": {"test_system": "Rattus norvegicus", "assay": "Neurotoxicity in rat assessed as neurological deficit at 250 mg/kg, po after 2 hrs", "assay_type": "toxicity, organism-based", "design": "dose 250 mg/kg, route oral", "settings": "in vivo", "procedure,_shortened": "as §1"}, "Rattus norvegicus [13]": {"test_system": "Rattus norvegicus", "assay": "Neurotoxicity in rat assessed as neurological deficit at 250 mg/kg, po after 0.5 hrs", "assay_type": "toxicity, organism-based", "design": "dose 250 mg/kg, route oral", "settings": "in vivo", "procedure,_shortened": "as §1"}, "Rattus norvegicus [14]": {"test_system": "Rattus norvegicus", "assay": "Neurotoxicity in rat assessed as neurological deficit at 125 mg/kg, po after 1 hr", "assay_type": "toxicity, organism-based", "design": "dose 125 mg/kg, route oral", "settings": "in vivo", "procedure,_shortened": "as §1"}, "Mus musculus [15]": {"test_system": "Mus musculus", "assay": "Neurotoxicity in mouse assessed as inability to maintain equilibrium on rotarod at 30 mg/kg, ip after 4 hrs by rotarod test", "assay_type": "toxicity, organism-based", "design": "dose 30 mg/kg, route intraperitoneal", "settings": "in vivo", "procedure,_shortened": "as §2"}, "Mus musculus [16]": {"test_system": "Mus musculus", "assay": "Neurotoxicity in mouse assessed as inability to maintain equilibrium on rotarod at 130 mg/kg, ip after 0.25 hrs using rotarod test", "assay_type": "toxicity, organism-based", "design": "dose 130 mg/kg, route intraperitoneal", "settings": "in vivo", "procedure,_shortened": "as §2"}, "Rattus norvegicus [17]": {"test_system": "Rattus norvegicus", "assay": "Neurotoxicity in rat assessed as neurological deficit at 62.5 mg/kg, po after 8 hrs", "assay_type": "toxicity, organism-based", "design": "dose 62.5 mg/kg, route oral", "settings": "in vivo", "procedure,_shortened": "as §3"}, "Rattus norvegicus [18]": {"test_system": "Rattus norvegicus", "assay": "Neurotoxicity in rat assessed as neurological deficit at 250 mg/kg, po after 4 hrs", "assay_type": "toxicity, organism-based", "design": "dose 250 mg/kg, route oral", "settings": "in vivo", "procedure,_shortened": "as §1"}, "Rattus norvegicus [19]": {"test_system": "Rattus norvegicus", "assay": "Neurotoxicity in rat assessed as neurological deficit at 250 mg/kg, po after 1 hr", "assay_type": "toxicity, organism-based", "design": "dose 250 mg/kg, route oral", "settings": "in vivo", "procedure,_shortened": "as §1"}, "Rattus norvegicus [20]": {"test_system": "Rattus norvegicus", "assay": "Neurotoxicity in rat assessed as neurological deficit at 250 mg/kg, po after 6 hrs", "assay_type": "toxicity, organism-based", "design": "dose 250 mg/kg, route oral", "settings": "in vivo", "procedure,_shortened": "as §1"}, "[21]": {"assay": "Neurotoxicity in po dosed rat assessed as neurological deficit […]", "assay_type": "toxicity, organism-based", "settings": "in vivo", "procedure,_shortened": "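Rats dosed orally with a suspension in 0.5% methylcellulose. Neurological deficit judged by ataxia and loss of placing response and muscle tone.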"}, "Rattus norvegicus [22]": {"test_system": "Rattus norvegicus", "assay": "Neurotoxicity in rat assessed as neurological deficit at 125 mg/kg, po after 6 hrs", "assay_type": "toxicity, organism-based", "design": "dose 125 mg/kg, route oral", "settings": "in vivo", "procedure,_shortened": "as §1"}, "[23]": {"assay": "Neurotoxicity in ip dosed mouse assessed as inability to maintain equilibrium on rotarod by rotarod test", "assay_type": "toxicity, organism-based", "settings": "in vivo", "procedure,_shortened": "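Mice dosed ip with a suspension in 0.5% methylcellulose, then placed on a 1 inch knurled plastic rod rotating at 6 rpm. Toxicity = failure to keep equilibrium for at least 1 min in each of three trials.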"}, "Rattus norvegicus [24]": {"test_system": "Rattus norvegicus", "assay": "Neurotoxicity in rat assessed as neurological deficit at 500 mg/kg, po after 0.5 hrs", "assay_type": "toxicity, organism-based", "design": "dose 500 mg/kg, route oral", "settings": "in vivo", "procedure,_shortened": "as §1"}, "Mus musculus [25]": {"test_system": "Mus musculus", "assay": "Anticonvulsant activity in ip dosed mouse assessed as protection against maximal electric shock-induced seizures", "assay_type": "functional", "settings": "Mus musculus, ip; read-out: ED50"}, "Mus musculus [26]": {"test_system": "Mus musculus", "assay": "Neurotoxicity in mouse assessed as inability to maintain equilibrium on rotarod at 30 mg/kg, ip after 0.5 hrs by rotarod test", "assay_type": "toxicity, organism-based", "design": "dose 30 mg/kg, route intraperitoneal", "settings": "in vivo", "procedure,_shortened": "as §2"}, "Rattus norvegicus [27]": {"test_system": "Rattus norvegicus", "assay": "Neurotoxicity in rat assessed as neurological deficit at 62.5 mg/kg, po after 1 hr", "assay_type": "toxicity, organism-based", "design": "dose 62.5 mg/kg, route oral", "settings": "in vivo", "procedure,_shortened": "as §3"}}}
{"smiles": "Cc1cccc(C)c1OCC(=O)NC1CCCCC1O.Cl", "note": "(racemic; 1)", "values": [{"measurement": "Activity", "setting": "Rattus norvegicus [1]", "result": "Non-toxic"}, {"measurement": "Activity", "setting": "Rattus norvegicus [2]", "result": "Non-toxic"}, {"measurement": "Activity", "setting": "Rattus norvegicus [3]", "result": "Non-toxic"}, {"measurement": "ED50", "setting": "Rattus norvegicus [4]", "result": 23.6, "unit": "mg/kg"}, {"measurement": "Activity", "setting": "Rattus norvegicus [5]", "result": "Non-toxic"}, {"measurement": "Activity", "setting": "Mus musculus [6]", "result": "Non-toxic"}, {"measurement": "Time", "setting": "Rattus norvegicus [7]", "result": 0.25, "unit": "h"}, {"measurement": "Activity", "setting": "Mus musculus [8]", "result": "Non-toxic"}, {"measurement": "Activity", "setting": "Rattus norvegicus [9]", "result": "Non-toxic"}, {"measurement": "Activity", "setting": "Rattus norvegicus [10]", "result": "Non-toxic"}, {"measurement": "Activity", "setting": "Rattus norvegicus [11]", "result": "Non-toxic"}, {"measurement": "Activity", "setting": "Rattus norvegicus [12]", "result": "Non-toxic"}, {"measurement": "Activity", "setting": "Rattus norvegicus [13]", "result": "Non-toxic"}, {"measurement": "Activity", "setting": "Rattus norvegicus [14]", "result": "Non-toxic"}, {"measurement": "Activity", "setting": "Mus musculus [15]", "result": "Non-toxic"}, {"measurement": "Activity", "setting": "Mus musculus [16]", "result": "Toxic"}, {"measurement": "Activity", "setting": "Rattus norvegicus [17]", "result": "Non-toxic"}, {"measurement": "Activity", "setting": "Rattus norvegicus [18]", "result": "Non-toxic"}, {"measurement": "Activity", "setting": "Rattus norvegicus [19]", "result": "Non-toxic"}, {"measurement": "Activity", "setting": "Rattus norvegicus [20]", "result": "Non-toxic"}, {"measurement": "TD50", "setting": "[21]", "result": "> 500", "unit": "mg/kg"}, {"measurement": "Activity", "setting": "Rattus norvegicus [22]", "result": "Non-toxic"}, {"measurement": "TD50", "setting": "[23]", "result": 106, "unit": "mg/kg"}, {"measurement": "Activity", "setting": "Rattus norvegicus [24]", "result": "Non-toxic"}, {"measurement": "ED50", "setting": "Mus musculus [25]", "result": 43, "unit": "mg/kg"}, {"measurement": "Activity", "setting": "Mus musculus [26]", "result": "Non-toxic"}, {"measurement": "Activity", "setting": "Rattus norvegicus [27]", "result": "Non-toxic"}]}
